NF-kB expr up – compounds increasing NF-kB expression in human neuronal cells; AID 1239; 190,000 tested, 1.6% active; fold change at 12.5 µM; NF-kB reporter expression; hits give high values; in the data active = fold change above about 3.3
STAT1 blocker – STAT1 signaling inhibition. NIH 3T3 STAT1-luciferase reporter, IFN-gamma, luminescence. inhibition, % at 5.5 µM. 200,000 tested, 0.35% active. AID 920;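 active = inhibition above a set limit, the mean inhibition across all tested compounds plus 3 SD, cut at about 34% in these data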
STAT3 blocker – STAT3 signaling inhibition. 190,000 tested, 0.89% active. inhibition, % at 5.5 µM. U3A cells, IL-6 STAT3-luciferase reporter, luminescence; host cell line lacks STAT1;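 active = inhibition above the mean inhibition across all screened compounds plus 3 SD, cut at about 44% in these data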
APP 5'UTR act – APP 5'UTR luciferase reporter activation | SH-SY5Y APP 5'UTR luciferase reporter, luminescence; zero percent = DMSO vehicle wells | activation, % at 2 µM | AID 1276 | 190,000 tested, 1% active;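 active = activation above a set limit, based on mean plus 3 SD of controls, cut at about 140% in these data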
STAT3 act – STAT3 signaling activation; U3A cells, IL-6 STAT3-luciferase reporter, luminescence; 100% = signal with IL-6 EC80 alone; activation (% of control), % at 5.6 µM; 190,000 tested, 0.91% active;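 active = activation above the screen-wide mean of compound activation plus 3 SD, cut at about 130% in these data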
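Assay system – human STAT1-deficient U3A cells with stable STAT3-luciferase reporter · Also added – IL-6 (33 ng/mL) · Schedule – compound 1 h, then IL-6 6 h at 37 °C · Technique – reporter luminescence signal · Evaluation – % activation versus median of IL-6-stimulated wells · Benchmarks – IL-6-only wells as 100% reference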
STAT1 act – activators of IFN-gamma induced STAT1 signaling; NIH 3T3 STAT1-luciferase reporter, luminescence; 100% = IFN-gamma alone, no compound; activation (% of control), % at 5.5 µM; 200,000 tested, 2.6% active; AID 932;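 active = activation above the screen-wide mean activation plus 3 SD, cut at about 130% in these data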
Numbers stand for hits; n = inactive; x = not tested or not shown; ! = not confirmed by another sample. Compounds with a hit are over-represented: about 4.9% of the library has one in this group of screens.

SMILES | NF-kB expr up | STAT1 blocker | STAT3 blocker | APP 5'UTR act | STAT3 act | STAT1 act
CCOC(=O)c1sc(N/N=C/c2cccc(C)c2)nc1C | n | n | n | n | n | 129.9
N#C/C(=C(/O)COC(=O)CSc1ccc(Cl)cc1)c1nc2ccccc2[nH]1 | 3.9 | n | n | n | n | n
COc1ccc(CCc2nc(C)ccc2O)cc1 | n | n | n | n | n | n
Cc1[nH]c2ccccc2c1C1=NNC(=Nc2ccc(F)cc2)SC1 | n | n | n | n | n | n
O=C(O)c1cccc(COc2ccccc2Cl)c1 | 15 | x | x | x | x | x
O=C(N/N=C/c1cn(-c2ccccc2)nc1-c1cc2ccccc2o1)c1ccncc1 | n | n | n | 188 | n | 144
O=C(N/N=C/c1ccccn1)c1cccc([N+](=O)[O-])c1 | n | n | n | n | n | n
CN(C)c1cccc(C(=O)N/N=C/c2ccccc2F)c1 | 5 | 69 | 89 | 139 | n | n
CC1(C)CC(NC(=S)Nc2ccc(S(N)(=O)=O)cc2)CC(C)(C)N1 | n | n | n | n | n | n
O=C(Oc1ccc(-c2cnc3ccccc3n2)cc1)c1ccc(Cl)c([N+](=O)[O-])c1 | n | n | n | 138 | n | n
Cc1ccc(NC(=O)Cn2nc(C)c3ccccc3c2=O)cc1F | n | n | n | n | n | n
CCCc1nc2c(sc3nc4c(cc32)COC(C)(C)C4)c(=O)o1 | n | n | n | n | n | n
Cc1ccc(SCc2cc(-c3ccc(Cl)cc3)no2)cc1 | n | n | n | x | n | n
CC(=O)Nc1ccc(-c2cc3ccccc3o2)cc1 | 6.5 | n | n | 222 | n | 141
CC(=O)/C=C(/C)NC(Cc1c[nH]c2ccccc12)C(=O)O (stereo not given) | n | n | n | n | 133! | n
Cc1ccc(-n2c(SCC(=O)N(C)C3CCS(=O)(=O)C3)nc3ccccc3c2=O)cc1 (stereo not given) | n | n | n | n | n | n
CC(=O)Nc1ccc2nc(NC(=O)C(Cl)(Cl)Cl)sc2c1 | n | n | n | n | n | n
Cn1nnnc1SCC(=O)Nc1nc2c(s1)CCCC2 | 4 | n | n | n | n | 143
O=C(Nc1ccc2oc(-c3ccccc3)nc2c1)c1cccs1 | n | n | n | 154.6 | n | 142.7
O=C(Nc1ccc2ccccc2c1)c1cnccn1 | 6.5 | n | n | 157 | n | n
O=[N+]([O-])c1cccc(-c2nnc(-c3ccc4c(c3)OCO4)o2)c1 | n | n | n | n | n | 141
Brc1ccc2ncnc(NCc3ccccc3)c2c1 | n | n | n | n | n | n
COc1ccc(Cl)cc1NC(=O)CCNC(=O)OCc1ccccc1 | n | n | n | n | n | n
CCOC(=O)Cc1csc(NC(=O)CC)n1 | n | n | n | n | n | n
Cc1ccc(Oc2ccc(-c3nc(N)nc(N)n3)cc2)cc1C | n | n | n | n | n | n
SMILES | NF-kB expr up | STAT1 blocker | STAT3 blocker | APP 5'UTR act | STAT3 act | STAT1 act
COC(=O)C1=C(C)OC(N)=C(C#N)C1c1cc2cc(C)ccc2nc1Cl (stereo not given) | n | n | n | n | n | n
CC(C)C(=O)Nc1ccc2oc(-c3cc(F)c(F)cc3Cl)nc2c1 | n | n | n | n | n | n
CCOC(=O)c1ccc(NCc2nc3ccccc3n2C)cc1 | n | n | n | n | n | 139
CN(C)c1ccc(/C=C2\CCCCC2=O)cc1 | 4.2 | n | n | 160 | n | n
CCC(=O)NC(=S)Nc1ccc(-c2nc3ccccc3s2)cc1 | n | n | n | n | n | 141.6
Cc1c(Cl)ccc2c(C(=O)NCCN3CCCCC3)cc(-c3ccccn3)nc12 | n | n | n | n | 134 | n
CC(=O)NCCN=C(C)c1sc2ccccc2c1O | n | n | n | n | n | n
CNc1nc(N(C)C)nc(N(C)C)n1 | n | n | n | n | 136 | n
CCCc1ccc(OCc2ccc(C(=O)Nc3cccc(C)n3)o2)c(OC)c1 | n | n | n | n | n | 138.1
CC(=NCCN1CCN(C(C)=C2C(=O)c3ccccc3C2=O)CC1)C1=C(O)CC(C)(C)CC1=O | n | n | n | n | n | n
Cc1ccc2nc(N/N=C/c3ccco3)cc(C)c2c1 | n | n | n | n | n | 138.4
CCCC/C(O)=C1\C(=O)CC(C)(C)CC1=NCCCCCC(=O)O | n | n | n | n | n | n
Clc1cccc(Nc2nc(-c3cccnc3)cs2)c1 | n | n | n | n | 157 | 139
O=C(NC(=S)Nc1nc2c(s1)CSc1ccccc1-2)c1ccccc1 | n | n | n | n | 167 | n
Cc1nc(N[C@@H](Cc2c[nH]c3ccccc23)C(=O)O)c2oc3ccccc3c2n1 | n | n | n | n | 150 | n
C#CCSc1nnc(-c2ccc(OC)cc2)o1 | n | n | n | n | n | 134
CC(C)N1CCN(CC#Cc2ccccc2)CC1CCO (stereo not given) | n | n | n | n | n | n
NC(=O)c1cccnc1Nc1cccc([N+](=O)[O-])c1 | n | n | n | n | n | 133.7
CCOC(=O)c1sc(NC(=O)Nc2ccc(Cl)cc2)cc1C | n | n | n | n | n | n
Cc1ccc(-n2nnc3ccccc3c2=O)cc1C | n | n | n | n | n | 133.8
COc1cc(/C=N/n2c(C)n[nH]c2=S)ccc1OCc1ccc(F)cc1 | n | n | n | n | n | 129
Cc1ccc(OCC(=O)NC2CCCC2)c(C)c1 | n | n | n | n | n | n
CCOC(=O)c1sc(NC(=O)C(C)(C)C)cc1C | n | n | n | n | n | 131
O=C(Cc1cccs1)Nc1nc2c(s1)CCCC2 | 6.1 | n | n | n | n | 131
CC(=O)NCCn1c(SCc2cccc([N+](=O)[O-])c2)nc2ccccc2c1=O | n | n | n | n | n | n
SMILES | NF-kB expr up | STAT1 blocker | STAT3 blocker | APP 5'UTR act | STAT3 act | STAT1 act
O=C(Nc1nnc(CSCc2ccc(F)cc2)s1)c1ccc([N+](=O)[O-])cc1 | n | n | n | n | n | n
O=C(O)C1=C[C@H](c2ccc(Br)cc2)C[C@H](OCc2ccc(CO)cc2)O1 | n | n | x | n | x | n
Cc1occc1C(=O)NNC(=S)NCc1ccccc1 | n | n | n | n | n | n
O=C1NC2(CCCC2)Oc2ccccc21 | 3.5 | n | n | n | n | n
CCCNC(=S)N(Cc1ccccc1)Cc1nc2ccccc2c(=O)[nH]1 | n | n | n | n | n | n
O=C(c1ccc(-c2ccc([N+](=O)[O-])cc2)o1)N1CCCCC1 | 4.8 | n | n | 180 | n | n
Cc1ccc(S(=O)(=O)N2CCC(NC(=O)c3cccc(C)c3)CC2)cc1 | n | n | n | n | n | n

Bioassay records: PubChem, several laboratories
